Experimental findings from publication PMC7340117 (SLAS discovery : advancing life sciences R & D, 2019) are described below.

Data set [1] in a line: Amplex red REDOX assay. An outline of the steps:
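Test compound (20 nL) was pinned into HBSS (1.26 mM CaCl2, 0.49 mM MgCl2, 1 g/L D-glucose), and background fluorescence was read (ex/em 525/598 nm). An equal volume of 2X Amplex Red mix (100 µM Amplex Red, 200 µM DTT, 2 U/mL HRP in HBSS) was added. After 15 min at room temperature the plate was re-read; ΔRFU = 15 min − 0 min. DMSO was the negative control; walrycin B and […] were positive controls.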

Data set [2] addresses T1, human fumarate hydratase (Homo sapiens, UniProt P07954).
T1 sequence (P07954 45-510): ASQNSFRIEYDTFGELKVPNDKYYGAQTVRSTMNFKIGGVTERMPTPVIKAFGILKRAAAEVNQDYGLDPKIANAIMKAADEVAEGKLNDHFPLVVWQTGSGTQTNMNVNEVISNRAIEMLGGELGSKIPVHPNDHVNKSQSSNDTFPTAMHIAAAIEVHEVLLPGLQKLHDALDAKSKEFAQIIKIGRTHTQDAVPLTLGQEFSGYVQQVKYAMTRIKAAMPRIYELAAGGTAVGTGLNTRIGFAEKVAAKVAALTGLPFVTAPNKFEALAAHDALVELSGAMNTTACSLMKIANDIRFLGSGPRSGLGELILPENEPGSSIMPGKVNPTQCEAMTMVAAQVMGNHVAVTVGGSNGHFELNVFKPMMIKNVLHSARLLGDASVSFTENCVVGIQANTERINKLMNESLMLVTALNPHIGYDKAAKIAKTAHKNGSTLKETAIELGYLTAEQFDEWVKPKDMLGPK
Description: fluorescence-based FH assay coupled to MDH/diaphorase/resazurin. It is filed as biochemical. The following applies: for Emax: read-out: Efficacy; for activity in FH assay (in words): human FH assay with fumarate. (In general: The colour change of resazurin is a common sign of viable cells or microbes.)

For data set [3], the target named is T1, human fumarate hydratase. Description: microscale thermophoresis. It is filed as binding. The essentials: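 Recombinant C-terminally His-tagged human FH (200 nM) was labelled with RED-tris-NTA dye (100 nM) in PBS-T pH 7.4, mixed 1:1 for 30 min at RT, and spun 15,000 x g. Compound: 16-point 1:2 DMSO series from 10 mM, diluted 20-fold in PBS-T, mixed 1:1 with protein (50 nM FH), 2–3 min RT. Settings: LED 40%, MST 40%/60%, laser 30 s on. Kd taken from cold/hot regions.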

A short description of data set [4]: rat microsomal stability assay. It is filed as in vitro ADME. The following applies: liver microsomes. On the technique in general: Microsomes from liver hold many membrane-bound enzymes, among them those of drug oxidation.
Data set [5] can be described thus: parallel artificial membrane permeability assay. Type of data set: in vitro ADME.
Data set [6] can be described thus: aqueous kinetic solubility assay. Type of data set: physicochemical. Particulars: aqueous medium, kinetic from dmso stock.
The target in data set [7] is T2, L-malate dehydrogenase from pig heart (Sus scrofa, UniProt P00346).
T2 sequence (P00346 25-338): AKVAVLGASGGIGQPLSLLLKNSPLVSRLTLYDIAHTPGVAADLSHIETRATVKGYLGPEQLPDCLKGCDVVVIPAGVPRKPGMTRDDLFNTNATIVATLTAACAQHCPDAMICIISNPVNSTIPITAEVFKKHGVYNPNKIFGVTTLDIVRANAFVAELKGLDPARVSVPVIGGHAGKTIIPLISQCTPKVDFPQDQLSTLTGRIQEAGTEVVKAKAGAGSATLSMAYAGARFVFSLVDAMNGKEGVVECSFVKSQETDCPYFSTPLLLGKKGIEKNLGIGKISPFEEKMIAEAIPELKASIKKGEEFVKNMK
Description: malate dehydrogenase. Type of data set: biochemical. Particulars: read-out: Km value for MDH enzyme; 10 IU/ml MDH, 5 min, room temperature.

Data set [8] concerns the target T1, human fumarate hydratase. Description: FH assay without fumarate. Type of data set: biochemical. The following applies: no fumarate added.
Data set [9] addresses T3, malate dehydrogenase (Sus scrofa, UniProt P00346).
T3 sequence (P00346 25-338): T2 sequence (P00346 25-338)
The data set can be described thus: MDH assay without malate. It is filed as biochemical, pig. Particulars: no malate added.

Molecules are shown by their SMILES. Converted amounts (≈) assume the structure as drawn. Like-named read-outs stand apart in the source and are kept apart here.

Consider `O=C1C(Cl)=C(Cl)C(=O)C(Cl)=C1Cl` [Chloranil], for which the “redox activity in amplex red assay (in words)” value in data set [1] was “strong REDOX activity”.

Take `Cn1c(=O)c2c(-c3ccc(Cl)cc3)n(CCc3ccccc3)cc2n(C)c1=O` [NCGC00102736, 5-(4-chlorophenyl)-1,3-dimethyl-6-phenethyl-1,6-dihydro-2H-pyrrolo[3,4-d]pyrimidine-2,4(3H)-dione]: in data set [2], the activity was half-maximal at 8.89 µM (AC50) and the Emax amounted to 79.4%. The dissociation constant (Kd) – broadly, the equilibrium constant for the complex coming apart – in data set [3] came out at 18.3 µM. The half-life (usually how long it takes for the measured level to halve) in data set [4] worked out at 1.11 min. Moreover, in data set [5], the “PAMPA permeability pH 5” value is recorded as 762.26 1×10–6 cm/s, the “PAMPA Permeability pH 7.4” value is given as 1,224.00 1×10–6 cm/s and the “PAMPA permeability at pH 7.4 (in words)” value is listed as “high permeability”. For the same molecule, in data set [6], the concentration in solution (solubility) was 2.15 µg/mL (≈ 5.46 µM).

Regarding `CCCCn1cc2c(c1-c1ccc(Cl)cc1)c(=O)n(C)c(=O)n2C` [NCGC00115662, 6-butyl-5-(4-chlorophenyl)-1,3-dimethyl-1,6-dihydro-2H-pyrrolo[3,4-d]pyrimidine-2,4(3H)-dione], in [2], half-maximal activity (AC50) was put at 25.1 µM and the Emax was 60.5%.

Take `Cn1c(=O)c2c(-c3ccc(Cl)cc3)n(Cc3ccc(Cl)cc3)cc2n(C)c1=O` [NCGC00115664, 6-(4-chlorobenzyl)-5-(4-chlorophenyl)-1,3-dimethyl-1,6-dihydro-2H-pyrrolo[3,4-d]pyrimidine-2,4(3H)-dione]: in data set [2], the activity was half-maximal at 17.7 µM (AC50) and the Emax stood at 52%.

Take `CCCCCn1cc2c(c1-c1ccc(Cl)cc1)c(=O)n(C)c(=O)n2C` [NCGC00115666, 5-(4-chlorophenyl)-1,3-dimethyl-6-pentyl-1,6-dihydro-2H-pyrrolo[3,4-d]pyrimidine-2,4(3H)-dione]: in data set [2], the AC50 (commonly the concentration giving half of the maximal activity seen) came out at 5.61 µM and the Emax came out at 35%.

As for `Cn1c(=O)c2c(-c3ccccc3Cl)n(Cc3ccc(Cl)cc3)cc2n(C)c1=O` [NCGC00115668, 6-(4-chlorobenzyl)-5-(2-chlorophenyl)-1,3-dimethyl-1,6-dihydro-2H-pyrrolo[3,4-d]pyrimidine-2,4(3H)-dione], in data set [2], half-maximal activity (AC50) was put at 15.8 µM and the Emax was determined as 45.5%.

Turning to `CCCCCn1cc2c(c1-c1ccc(Br)cc1)c(=O)n(C)c(=O)n2C` [NCGC00117671, 5-(4-bromophenyl)-1,3-dimethyl-6-pentyl-1,6-dihydro-2H-pyrrolo[3,4-d]pyrimidine-2,4(3H)-dione], in data set [2], the AC50 amounted to 7.93 µM and the Emax came out at 60.1%. In addition, the half-life in [4] stood at 6.39 min. In data set [5], the “PAMPA permeability pH 5” value is on record as 945.87 1×10–6 cm/s and the “PAMPA Permeability pH 7.4” value is recorded as “Not conclusive”. Further, the solubility (in general, how much of the substance goes into solution per volume) in data set [6] is < 1 µg/mL.

Consider `CCCCn1cc2c(c1-c1ccc(Br)cc1)c(=O)n(C)c(=O)n2C` [NCGC00117675, 5-(4-bromophenyl)-6-butyl-1,3-dimethyl-1,6-dihydro-2H-pyrrolo[3,4-d]pyrimidine-2,4(3H)-dione], for which, in data set [2], the activity was half-maximal at 9.98 µM (AC50) and the Emax worked out at 79%. Also, binding in [3] was put at a Kd of 23.3 µM. In data set [4], this molecule displayed a half-life of 7.68 min. In addition, in [5], the “PAMPA permeability pH 5” value is reported as 1,194 1×10–6 cm/s, the “PAMPA Permeability pH 7.4” value is 1,507 1×10–6 cm/s and the “PAMPA permeability at pH 7.4 (in words)” value is on record as “high permeability”. Moreover, in data set [6], the solubility was < 1 µg/mL.

As to `Cn1c(=O)c2c(-c3ccc(Br)cc3)n(CCc3ccccc3)cc2n(C)c1=O` [NCGC00117693, 5-(4-bromophenyl)-1,3-dimethyl-6-phenethyl-1,6-dihydro-2H-pyrrolo[3,4-d]pyrimidine-2,4(3H)-dione], in data set [2], the AC50 stood at 7.06 µM and the Emax amounted to 63.7%. The same molecule displayed a half-life in [4] of 1.23 min. Further, in data set [5], the “PAMPA permeability pH 5” value is on record as 590 1×10–6 cm/s and the “PAMPA Permeability pH 7.4” value is reported as “Not conclusive”. The amount in solution in [6] (solubility) came to 14.7 µg/mL (≈ 33.5 µM).

For the molecule `COc1ccc(CCn2cc3c(c2-c2ccc(Br)cc2)c(=O)n(C)c(=O)n3C)cc1OC` [NCGC00117695, 5-(4-bromophenyl)-6-(3,4-dimethoxyphenethyl)-1,3-dimethyl-1,6-dihydro-2H-pyrrolo[3,4-d]pyrimidine-2,4(3H)-dione], in [2], half-maximal activity (AC50) was put at 31.5 µM and the Emax was determined as 79.5%.

As to `CCCCCn1cc2c(c1-c1ccccc1Br)c(=O)n(C)c(=O)n2C` [NCGC00117699, 5-(2-bromophenyl)-1,3-dimethyl-6-pentyl-1,6-dihydro-2H-pyrrolo[3,4-d]pyrimidine-2,4(3H)-dione], in data set [2], half-maximal activity (AC50) was put at 31.5 µM and the Emax stood at 49.7%.

For the molecule `Cn1c(=O)c2c(-c3ccccc3Br)n(Cc3ccccc3)cc2n(C)c1=O` [NCGC00117701, 6-benzyl-5-(2-bromophenyl)-1,3-dimethyl-1,6-dihydro-2H-pyrrolo[3,4-d]pyrimidine-2,4(3H)-dione], in [2], the AC50 is 28.1 µM and the Emax was 78.1%.

As for `Cn1c(=O)c2c(-c3ccccc3Br)n(CCc3ccccc3)cc2n(C)c1=O` [NCGC00117727, 5-(2-bromophenyl)-1,3-dimethyl-6-phenethyl-1,6-dihydro-2H-pyrrolo[3,4-d]pyrimidine-2,4(3H)-dione], in data set [2], the AC50 was 25.1 µM and the Emax is 70%.

For the molecule `Cn1c(=O)c2c(-c3ccccc3)n(CCCO)cc2n(C)c1=O` [NCGC00141286], the “activity in FH assay (in words)” value in data set [2] was “inactive”.

On to `O=C([O-])C(O)C(O)C(=O)[O-].[K+].[Na+]` (centres unmarked) [Potassium sodium tartrate, reference compound], for which the “activity in FH assay (in words)” value in data set [2] is “increased activity”.

On to `Cn1nc(-c2ccc(C(F)(F)F)cc2)nc2c(=O)n(C)c(=O)nc1-2` [Walrycin B], for which the “redox activity in amplex red assay (in words)” value in data set [1] is “weak”; in data set [1] (listed as walrycin B), “weak REDOX activity”.

Regarding `O=C(O)/C=C/C(=O)O` [fumarate, reference compound], the Km (commonly the substrate concentration at which the rate is half of its maximum) in data set [2] (read-out: Km value for FH enzyme, 10 nM FH, 15 min, room temperature) is 41 ± 1.1 µM.

On to `O=C(O)CC(O)C(=O)O` (centres unmarked) [malate], for which the Km in data set [7] worked out at 225 ± 30 µM.

Take `O=C(O)C(O)C(O)C(=O)O` (centres unmarked) [tartrate]: the “signal in FH assay in the absence of fumarate (in words)” value in [8] is given as “can drive both enzymes”. Moreover, the “signal in MDH assay in the absence of malate (in words)” value in [9] is “can drive both enzymes”.
